Source: article PMC10439066 (Drugs in R&D, 2023)

What was measured:
recombinant human AKR1C2 = molecular target: T1, recombinant human AKR1C2 (Homo sapiens, UniProt P52895); assay: Related enzyme screen; assay type: biochemical; conditions: preclinical screen
T1 sequence (P52895 1-323): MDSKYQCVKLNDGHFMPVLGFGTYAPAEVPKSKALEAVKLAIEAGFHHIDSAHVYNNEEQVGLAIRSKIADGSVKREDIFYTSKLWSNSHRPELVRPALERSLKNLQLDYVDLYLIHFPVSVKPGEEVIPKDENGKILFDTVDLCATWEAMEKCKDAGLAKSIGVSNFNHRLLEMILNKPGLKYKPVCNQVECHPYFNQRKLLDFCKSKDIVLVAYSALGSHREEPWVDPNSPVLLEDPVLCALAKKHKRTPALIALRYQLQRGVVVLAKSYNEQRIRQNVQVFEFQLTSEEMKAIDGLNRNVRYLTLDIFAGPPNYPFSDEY

[1] = system: adult premenopausal women with endometriosis-related pain symptoms; assay: AKRENDO1 phase IIa trial, adverse events; assay type: in vivo, human
Procedure, shortened: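 Randomized, placebo-controlled phase IIa trial in women ≥18 years with surgically or imaging-confirmed endometriosis who met defined pain criteria. Oral dosing: 3 mg OD, 10 mg OD, 30 mg OD, 30 mg BID, 60 mg BID, or placebo for 12 weeks. Visits at days 10, 28, 56 and 84 (±4 d), plus follow-up 2 weeks after end of treatment. Incidence of AEs, SAEs and TEAEs recorded.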

[2] = system: adult premenopausal women with endometriosis-related pain symptoms; assay: AKRENDO1 phase IIa trial, liver laboratory parameters; assay type: in vivo, human
Procedure, shortened: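 Over 12 weeks of oral dosing or placebo, ALT, AST, total bilirubin and INR were measured at all visits except visit 2. Baseline was the last value before treatment start (visit 3, otherwise screening). Suspected liver injury was worked up per FDA 2009 DILI guidance. Severity was graded by DILI Expert Working Group criteria and causality by RUCAM. Post-baseline ALT was classed by ULN multiples.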

[3] = AKRENDO1 population pharmacokinetic analysis; assay type: in vivo, human; conditions: 3 mg OD relative to all doses >3 mg; 95% confidence interval, 11–59; popPK model
serum androsterone = assay: AKRENDO1 pharmacodynamics; assay type: in vivo, human; conditions: completers
androgen receptor = conditions: cited from earlier work
progesterone receptor = conditions: cited from earlier work
[4] = 3 mg OD n = 11, largest value per participant
[5] = 3 mg OD n = 11, treatment-emergent
[6] = 10 mg OD n = 31, largest value per participant
[7] = 10 mg OD n = 31, treatment-emergent
[8] = 30 mg BID n = 11, largest value per participant
[9] = 30 mg BID n = 11, treatment-emergent
[10] = 30 mg OD n = 10, largest value per participant
[11] = 30 mg OD n = 10, treatment-emergent
[12] = 60 mg BID n = 27, largest value per participant
[13] = 60 mg BID n = 27, treatment-emergent

In the case of `CN(CCC(=O)O)C(=O)c1ccc2c(c1)CC[C@@H]1[C@@H]2CC[C@]2(C)C(c3cncc(F)c3)=CC[C@@H]12` [BAY1128688], the “activity against related enzyme” value (recombinant human AKR1C2) was “no relevant activity”, the “Any AE” value ([1]; 3 mg OD n = 11) was 8 (72.7) Number (%) and the “Any SAE” value ([1]; 3 mg OD n = 11) was 1 (9.1) Number (%). For the same molecule, the “Any TEAE” value ([1]; 3 mg OD n = 11) was 5 (45.5) Number (%), the “Any TESAE” value ([1]; 3 mg OD n = 11) was 1 (9.1) Number (%) and the “Discontinuation due to TEAE” value ([1]; 3 mg OD n = 11) was 0 Number (%). The “Discontinuation due to TESAE” value ([1]; 3 mg OD n = 11) was 0 Number (%), the “Procedure-related TEAE” value ([1]; 3 mg OD n = 11) was 0 Number (%) and the “SAE related to procedure” value ([1]; 3 mg OD n = 11) was 0 Number (%). For the same molecule, the “Study-drug-related SAE” value ([1]; 3 mg OD n = 11) was 0 Number (%), the “Study-drug-related TEAE” value ([1]; 3 mg OD n = 11) was 4 (36.4) Number (%) and the “participants with TEAEs” value ([1]; 10 mg OD) was 32.3%. For the same molecule, the “participants with study-drug-related TEAEs” value ([1]; 10 mg OD) was 9.7%, the “Any AE” value ([1]; 10 mg OD n = 31) was 16 (51.6) Number (%) and the “Any SAE” value ([1]; 10 mg OD n = 31) was 0 Number (%). For the same molecule, the “Any TEAE” value ([1]; 10 mg OD n = 31) was 10 (32.3) Number (%), the “Any TESAE” value ([1]; 10 mg OD n = 31) was 0 Number (%) and the “Discontinuation due to TEAE” value ([1]; 10 mg OD n = 31) was 1 (3.2) Number (%). For the same molecule, the “Discontinuation due to TESAE” value ([1]; 10 mg OD n = 31) was 0 Number (%), the “Procedure-related TEAE” value ([1]; 10 mg OD n = 31) was 0 Number (%) and the “SAE related to procedure” value ([1]; 10 mg OD n = 31) was 0 Number (%). For the same molecule, the “Study-drug-related SAE” value ([1]; 10 mg OD n = 31) was 0 Number (%), the “Study-drug-related TEAE” value ([1]; 10 mg OD n = 31) was 3 (9.7) Number (%) and the “Any AE” value ([1]; 30 mg BID n = 11) was 7 (63.6) Number (%). For the same molecule, the “Any SAE” value ([1]; 30 mg BID n = 11) was 0 Number (%), the “Any TEAE” value ([1]; 30 mg BID n = 11) was 6 (54.5) Number (%) and the “Any TESAE” value ([1]; 30 mg BID n = 11) was 0 Number (%). The “Discontinuation due to TEAE” value ([1]; 30 mg BID n = 11) was 2 (18.2) Number (%), the “Discontinuation due to TESAE” value ([1]; 30 mg BID n = 11) was 0 Number (%) and the “Procedure-related TEAE” value ([1]; 30 mg BID n = 11) was 0 Number (%). The “SAE related to procedure” value ([1]; 30 mg BID n = 11) was 0 Number (%), the “Study-drug-related SAE” value ([1]; 30 mg BID n = 11) was 0 Number (%) and the “Study-drug-related TEAE” value ([1]; 30 mg BID n = 11) was 2 (18.2) Number (%). For the same molecule, the “participants with TEAEs” value ([1]; 30 mg OD) was 90.0%, the “Any AE” value ([1]; 30 mg OD n = 10) was 9 (90.0) Number (%) and the “Any SAE” value ([1]; 30 mg OD n = 10) was 2 (20.0) Number (%). For the same molecule, the “Any TEAE” value ([1]; 30 mg OD n = 10) was 9 (90.0) Number (%), the “Any TESAE” value ([1]; 30 mg OD n = 10) was 2 (20.0) Number (%) and the “Discontinuation due to TEAE” value ([1]; 30 mg OD n = 10) was 0 Number (%). For the same molecule, the “Discontinuation due to TESAE” value ([1]; 30 mg OD n = 10) was 0 Number (%), the “Procedure-related TEAE” value ([1]; 30 mg OD n = 10) was 0 Number (%) and the “SAE related to procedure” value ([1]; 30 mg OD n = 10) was 0 Number (%). For the same molecule, the “Study-drug-related SAE” value ([1]; 30 mg OD n = 10) was 1 (10.0) Number (%), the “Study-drug-related TEAE” value ([1]; 30 mg OD n = 10) was 4 (40.0) Number (%) and the “participants with study-drug-related TEAEs” value ([1]; 60 mg BID) was 51.9%. For the same molecule, the “Any AE” value ([1]; 60 mg BID n = 27) was 23 (85.2) Number (%), the “Any SAE” value ([1]; 60 mg BID n = 27) was 1 (3.7) Number (%) and the “Any TEAE” value ([1]; 60 mg BID n = 27) was 21 (77.8) Number (%). For the same molecule, the “Any TESAE” value ([1]; 60 mg BID n = 27) was 1 (3.7) Number (%), the “Discontinuation due to TEAE” value ([1]; 60 mg BID n = 27) was 3 (11.1) Number (%) and the “Discontinuation due to TESAE” value ([1]; 60 mg BID n = 27) was 0 Number (%). The “Procedure-related TEAE” value ([1]; 60 mg BID n = 27) was 2 (7.4) Number (%), the “SAE related to procedure” value ([1]; 60 mg BID n = 27) was 0 Number (%) and the “Study-drug-related SAE” value ([1]; 60 mg BID n = 27) was 1 (3.7) Number (%). The “Study-drug-related TEAE” value ([1]; 60 mg BID n = 27) was 14 (51.9) Number (%), the “ALT > 2 × ULN and ≤3 × ULN” value [2, 4] was 0 n (%) and the “ALT > 3 × ULN and ≤5 × ULN” value [2, 4] was 0 n (%). For the same molecule, the “ALT > 5 × ULN and ≤8 × ULN” value [2, 4] was 0 n (%), the “ALT > 8 × ULN” value [2, 4] was 0 n (%) and the “AST > 3 × ULN and ≤5 × ULN” value [2, 4] was 0 n (%). The “AST > 8 × ULN” value [2, 4] was 0 n (%), the “ALT, total number of participants with > 2 × ULN” value (“ALT, total number of participants” for short) [2, 5] was 0 n (%) and the “AST, total number of participants with > 2 × ULN” value (“AST, total number of participants” below) [2, 5] was 0 n (%). For the same molecule, the “Bilirubin in serum > 2 × ULN” value [2, 5] was 0 n (%), the “ALT > 2 × ULN and ≤3 × ULN” value [2, 6] was 1 (3.2) n (%) and the “ALT > 3 × ULN and ≤5 × ULN” value [2, 6] was 0 n (%). The “ALT > 5 × ULN and ≤8 × ULN” value [2, 6] was 0 n (%), the “ALT > 8 × ULN” value [2, 6] was 0 n (%) and the “AST > 3 × ULN and ≤5 × ULN” value [2, 6] was 0 n (%). The “AST > 8 × ULN” value [2, 6] was 0 n (%), the “ALT, total number of participants” value [2, 7] was 1 (3.2) n (%) and the “AST, total number of participants” value [2, 7] was 0 n (%). The “Bilirubin in serum > 2 × ULN” value [2, 7] was 0 n (%), the “ALT > 2 × ULN and ≤3 × ULN” value [2, 8] was 0 n (%) and the “ALT > 3 × ULN and ≤5 × ULN” value [2, 8] was 0 n (%). The “ALT > 5 × ULN and ≤8 × ULN” value [2, 8] was 0 n (%), the “ALT > 8 × ULN” value [2, 8] was 0 n (%) and the “AST > 3 × ULN and ≤5 × ULN” value [2, 8] was 0 n (%). The “AST > 8 × ULN” value [2, 8] was 0 n (%), the “ALT, total number of participants” value [2, 9] was 0 n (%) and the “AST, total number of participants” value [2, 9] was 0 n (%). The “Bilirubin in serum > 2 × ULN” value [2, 9] was 0 n (%), the “ALT > 2 × ULN and ≤3 × ULN” value [2, 10] was 0 n (%) and the “ALT > 3 × ULN and ≤5 × ULN” value [2, 10] was 2 (20.0) n (%). For the same molecule, the “ALT > 5 × ULN and ≤8 × ULN” value [2, 10] was 0 n (%), the “ALT > 8 × ULN” value [2, 10] was 1 (10.0) n (%) and the “AST > 3 × ULN and ≤5 × ULN” value [2, 10] was 0 n (%). For the same molecule, the “AST > 8 × ULN” value [2, 10] was 1 (10.0) n (%), the “ALT, total number of participants” value [2, 11] was 3 (30.0) n (%) and the “AST, total number of participants” value [2, 11] was 1 (10.0) n (%). For the same molecule, the “Bilirubin in serum > 2 × ULN” value [2, 11] was 1 (10.0) n (%), the “ALT > 2 × ULN and ≤3 × ULN” value [2, 12] was 1 (3.7) n (%) and the “ALT > 3 × ULN and ≤5 × ULN” value [2, 12] was 3 (11.1) n (%). For the same molecule, the “ALT > 5 × ULN and ≤8 × ULN” value [2, 12] was 1 (3.7) n (%), the “ALT > 8 × ULN” value [2, 12] was 1 (3.7) n (%) and the “AST > 3 × ULN and ≤5 × ULN” value [2, 12] was 2 (7.4) n (%). For the same molecule, the “AST > 8 × ULN” value [2, 12] was 1 (3.7) n (%), the “ALT, total number of participants” value [2, 13] was 6 (22.2) n (%) and the “AST, total number of participants” value [2, 13] was 3 (11.1) n (%). For the same molecule, the “Bilirubin in serum > 2 × ULN” value [2, 13] was 2 (7.4) n (%), the “Dose-dependency of increase in liver transaminases up to liver injury” value ([2]; AKRENDO1) was “Risk increased with dose, but extent of ALT increase/liver injury not directly correlated with exposure” and the “Dose-dependency of isolated increase in serum bilirubin” value ([2]; AKRENDO1) was “Directly correlated with exposure”. For the same molecule, the “Timing of increase in liver transaminases up to liver injury” value ([2]; AKRENDO1) was >8 weeks of exposure to BAY1128688, the “time to restoration of normal ALT levels” value ([2]; after end of treatment) was “up to 3 months” and the “participants with ALT increase > 5 × ULN” value ([2]; all dose groups) was “Three”. For the same molecule, the “participants with increased ALT > 3 × ULN” value ([2]; all dose groups, 90 exposed) was “eight”, the “hepatotoxicity (elevations in serum ALT)” value ([2]; at around 12 weeks of treatment) was “Dose-/exposure-dependent hepatotoxicity was observed” and the “increase in relative bioavailability” value [3] was 35%. For the same molecule, the “cyclicity of sex hormones” value (serum androsterone) was “No changes”, the “serum concentrations of androsterone” value (serum androsterone; from visit 4 onwards, 12 weeks) was “increased dose-dependently” and the agonism or antagonism (androgen receptor) was “no relevant agonism or antagonism”. For the same molecule, the agonism or antagonism (progesterone receptor) was “no relevant agonism or antagonism”.
